Screens: PubChem BioAssay, several laboratories
tolC growth inh: growth inhibitors of E. coli tolC mutant, primary screen, strain BW25113 ΔtolC::kan, 384-well; OD615; growth inhibition, % at 10 µM (by protocol); 2.2% of 65,000 active; AID 573, 2007;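 active = growth inhibition at or above a cutoff equal to the mean over every tested compound plus 3 SD, cut at about 60% in these data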;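 note: growth measured after 20 h incubation at 37 °C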
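Test system: tolC-deleted E. coli BW25113 | Medium: LB with kanamycin 50 µg/mL | Compound dosing: Single concentration, 10 µM final per compound | Schedule: 37 °C, 20 h exposure | Measured by: OD at 615 nm | Evaluation: Percent growth inhibition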
CYP2C9 inhib: blockers of cytochrome P450 2C9 activity – biochemical, luminescence, ADME assay, primary screen. CYP2C9 Supersomes, luciferin-H conversion. inhibition, % at 5 µM. 20% of 96,000 active;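 active = blocking of liver enzyme CYP2C9 beyond about 50% at 5 µM, limit read from the data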
CYP2C9 act: human CYP2C9 activators, primary screen, biochemical, luminescence; Cytochrome P450 2C9 (Homo sapiens), P11712; recombinant CYP2C9, luciferin-H conversion; stronger effect = higher value; factor 1 = untreated enzyme, 0 = blocked; activation factor at 5 µM; 1.4% of 96,000 active; AID 1024, 2008;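 active = activation factor of 2 or more for CYP2C9 at a 5 µM dose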;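 note: 0 = sulfaphenazole-blocked wells and 1 = vehicle-only wells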
CYP2C19 act: human CYP2C19 activators, primary screen, biochemical, luminescence | activation factor at 5 µM | recombinant CYP2C19, luciferin-H EGE luminescence; stronger effect = higher value; 0 = fully inhibited enzyme, 1 = untreated enzyme | 96,000 tested, under 10 active;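 active = activation factor of at least 2 at 5 µM in the primary screen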;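 note: 0 = wells with 2.5 mM tranylcypromine and 1 = vehicle-only wells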
Target sequence (P33261 whole entry, looked up): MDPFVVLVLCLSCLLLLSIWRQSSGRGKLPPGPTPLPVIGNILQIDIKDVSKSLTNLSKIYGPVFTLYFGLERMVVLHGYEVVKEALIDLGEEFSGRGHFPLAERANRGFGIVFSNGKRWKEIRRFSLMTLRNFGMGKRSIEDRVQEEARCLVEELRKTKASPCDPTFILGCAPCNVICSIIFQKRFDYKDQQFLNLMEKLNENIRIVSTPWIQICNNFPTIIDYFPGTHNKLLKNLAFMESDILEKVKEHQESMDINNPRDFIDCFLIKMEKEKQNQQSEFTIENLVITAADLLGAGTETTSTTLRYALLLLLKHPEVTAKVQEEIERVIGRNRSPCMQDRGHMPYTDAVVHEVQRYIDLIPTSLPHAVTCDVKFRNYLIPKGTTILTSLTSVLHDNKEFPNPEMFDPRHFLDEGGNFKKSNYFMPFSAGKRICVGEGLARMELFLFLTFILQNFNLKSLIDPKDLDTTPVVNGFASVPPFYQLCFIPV
CYP2C19 inhib: blockers of cytochrome P450 2C19 activity – biochemical, luminescence, ADME assay, primary screen; 21% of 96,000 active; AID 778, 2007; inhibition, % at 5 µM; P33261; CYP2C19 Supersomes, luciferin-H EGE luminescence, 30 min;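 active = CYP2C19 inhibition above a set limit at 5 µM in the primary screen, cut at about 50% in these data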;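 note: plate controls were negative control wells for no effect and 2.5 mM tranylcypromine positive control for full effect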
E coli WT exp: growth inhibitors of wild-type E. coli, primary screen, strain BW25113, expanded library, OD600 | OD600 absorbance | growth inhibition, % at 100 µM | 0.15% of 98,000 active;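 active = growth inhibition above about 50% at one test dose, limit read from the data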;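 note: growth measured after 20 h incubation at 37 °C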
Numbers without * were called inactive. The list is not random: actives were taken first. Their share in the collection is about 29%.

CC(C)CC(C(=O)NCC1CCCO1)N(C(=O)Cn1nnc(-c2ccc(F)cc2)n1)c1ccccc1F (stereo unspecified) was read as CYP2C9 inhib 43, CYP2C9 act 0.6, CYP2C19 act 0.9, CYP2C19 inhib 8 and E coli WT exp 2.
For Cc1nnc(SCc2cn3ccsc3n2)n(N)c1=O the results were tolC growth inh -9, CYP2C9 inhib 9, CYP2C9 act 0.9, CYP2C19 act 1.1, CYP2C19 inhib -13 and E coli WT exp 2.
`CCCC(=O)N1CCCC(c2nc(-c3cccs3)no2)C1` (stereo unspecified) gave CYP2C9 inhib 18, CYP2C9 act 0.8, CYP2C19 act 0.9, CYP2C19 inhib 6 and E coli WT exp 8.
`O=C(CSc1ncn[nH]1)Nc1ccc(Br)cc1F` gave tolC growth inh 6, CYP2C9 inhib 6, CYP2C9 act 0.9, CYP2C19 act 0.2, CYP2C19 inhib 82* and E coli WT exp 2.
For CCOc1ccc(S(=O)(=O)N2CCN(c3ccccc3OC)CC2)c2cccnc12 the results were tolC growth inh 8, CYP2C9 inhib 58*, CYP2C9 act 0.4, CYP2C19 act 0.5, CYP2C19 inhib 49 and E coli WT exp -12.
`COc1ccc(OCC(O)CN2C(=O)c3ccccc3S2(=O)=O)cc1` (stereo unspecified) gave tolC growth inh -1, CYP2C9 inhib 49, CYP2C9 act 0.5, CYP2C19 act 0.1, CYP2C19 inhib 92* and E coli WT exp -4.
Cc1csc2ncc(C(=O)NCc3ccco3)c(=O)n12 was read as tolC growth inh -15 and E coli WT exp 1.
For c1ccc(-c2nnc(-c3ccncc3)o2)cc1 the results were CYP2C9 inhib -7, CYP2C9 act 1.1, CYP2C19 act 0.2, CYP2C19 inhib 76* and E coli WT exp 5.
Screening CCOC(=O)N1CCC(NC(=O)c2ccc3nc4ccccc4c(=O)n3c2)CC1 returned CYP2C9 inhib 17, CYP2C9 act 0.8, CYP2C19 act 1, CYP2C19 inhib -1 and E coli WT exp -4.
O=S(=O)(CCc1ccccc1)N1CCOCC1 was read as tolC growth inh -9, CYP2C9 inhib -3, CYP2C9 act 1, CYP2C19 act 0.3, CYP2C19 inhib 70* and E coli WT exp 9.
For CCOC(=O)C1=C(C)OC(N)=C(C#N)C1c1c(C)nn(-c2ccc(C)cc2)c1Cl (stereo unspecified) the results were tolC growth inh 15, CYP2C9 inhib 97*, CYP2C9 act 0, CYP2C19 act 0, CYP2C19 inhib 100* and E coli WT exp 9.
Cc1cccc(NC(=O)CSc2nc(COc3ccccc3)nc3ccccc23)c1C was read as CYP2C9 inhib 90*, CYP2C9 act 0.1, CYP2C19 act 0.6, CYP2C19 inhib 39 and E coli WT exp -5.
For COCCn1c(SCC(=O)Nc2sccc2C(N)=O)nc2cc(Cl)ccc2c1=O the results were CYP2C9 inhib 60*, CYP2C9 act 0.4, CYP2C19 act 0.5, CYP2C19 inhib 45 and E coli WT exp -1.
Cc1cc(C)nc(N2CCCC(C(=O)NC3CCCC3)C2)n1 (stereo unspecified) was read as tolC growth inh 7, CYP2C9 inhib 21, CYP2C9 act 0.8, CYP2C19 act 0.4, CYP2C19 inhib 58* and E coli WT exp -2.
For Cc1nc2nc(C)c(CCC(=O)Nc3ccc4c(c3)OCO4)c(C)n2n1 the results were tolC growth inh -8, CYP2C9 inhib 4, CYP2C9 act 1, CYP2C19 act 1.1, CYP2C19 inhib -6 and E coli WT exp 2.
Screening CN1CCN(S(=O)(=O)c2cccc(S(=O)(=O)c3ccc(Cl)cc3)c2)CC1 returned tolC growth inh 9, CYP2C9 inhib -114, CYP2C9 act 2.1*, CYP2C19 act 1.1, CYP2C19 inhib -9 and E coli WT exp 5.
For CCSc1nnc(NC(=O)C(CC)(C(F)(F)F)C(F)(F)F)s1 the results were tolC growth inh 0, CYP2C9 inhib 98*, CYP2C9 act 0, CYP2C19 act 0.7, CYP2C19 inhib 33 and E coli WT exp 2.
Cc1nc(CS(=O)(=O)c2ccc(Cl)cc2)cc(Sc2ccc(Cl)cc2)n1 was read as CYP2C9 inhib 88*, CYP2C9 act 0.1, CYP2C19 act 0.9, CYP2C19 inhib 12 and E coli WT exp 1.
`Cc1nn(CCCC(=O)N2CCc3ccccc3C2)c(=O)c2cc3sccc3n12` gave tolC growth inh 34, CYP2C9 inhib 51*, CYP2C9 act 0.5, CYP2C19 act 0.5, CYP2C19 inhib 54* and E coli WT exp 0.
`O=C(NC1CC2CCC1C2)c1ccc(CN2CCOCC2)cc1` (stereo unspecified) gave tolC growth inh -13, CYP2C9 inhib -22, CYP2C9 act 1.2, CYP2C19 act 1.1, CYP2C19 inhib -13 and E coli WT exp -5.
For CCn1c(SCC(=O)NCCc2ccccc2)nc2c(c1=O)SC(C)C2 (stereo unspecified) the results were CYP2C9 inhib 92*, CYP2C9 act 0.1, CYP2C19 act 0.2, CYP2C19 inhib 76* and E coli WT exp 0.
CCn1nc(C(=O)Nc2nc3ccc(C)cc3s2)c2ccccc2c1=O was read as CYP2C9 inhib 13, CYP2C9 act 0.9, CYP2C19 act 1.1, CYP2C19 inhib -8 and E coli WT exp -16.
For O=C(C1CCC(N2C(=O)C3CC=CCC3C2=O)CC1)N1CCCCC1 (stereo unspecified) the results were tolC growth inh -8, CYP2C9 inhib 46, CYP2C9 act 0.5, CYP2C19 act 0.7, CYP2C19 inhib 32 and E coli WT exp -7.
For COc1ccc(N2C(=O)c3ccccc3NC23C(=O)N(C)c2ccccc23)cc1 (stereo unspecified) the results were CYP2C9 inhib 31, CYP2C9 act 0.7, CYP2C19 act 0.9, CYP2C19 inhib 6 and E coli WT exp -11.
COc1cccc(NC(=O)Nc2ccc3nsnc3c2)c1 was read as CYP2C9 inhib 64*, CYP2C9 act 0.4, CYP2C19 act 1, CYP2C19 inhib -1 and E coli WT exp 25.
Screening CCc1nc2c(c(SC)nn2-c2ccccc2)c(N)c1C(=O)OC returned CYP2C9 inhib 15, CYP2C9 act 0.9, CYP2C19 act 1, CYP2C19 inhib 2 and E coli WT exp -10.
CN(Cc1cccs1)S(=O)(=O)c1cccs1 was read as tolC growth inh 9, CYP2C9 inhib -10, CYP2C9 act 1.1, CYP2C19 act 0.1, CYP2C19 inhib 92* and E coli WT exp 8.
